Assay results as given in ChEMBL document CHEMBL2417530, “Coumarin derivatives protect against ischemic brain injury in rats” (Eur J Med Chem, 2013).
The source made the active and inactive calls. The rule behind the calls is not given here.

Experiments:
Rattus norvegicus [1] = assay: In vivo neuroprotective activity in Sprague-Dawley rat transient middle cerebral artery occlusion model assessed as suppression of neuronal loss in cerebral cortex at 1.5 to 6 mg/kg, iv measured 24 hrs post reperfusion by TUNEL assay; assay type: functional, organism-based
Procedure, shortened: (§1)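 Transient MCAO in rats (60 min occlusion), with iv treatment at 1.5, 3.0 or 6.0 mg/kg at reperfusion. At 24 h brains were perfusion-fixed in 4% paraformaldehyde and paraffin-embedded. Hippocampal or cortical sections were proteinase K-treated (20 µg/mL, 15 min, RT), given TdT reaction (37 °C, 1 h) and anti-digoxigenin-AP detection, and TUNEL-positive cells were examined at 200×.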

Rattus norvegicus [2] = assay: In vivo neuroprotective activity in Sprague-Dawley rat transient middle cerebral artery occlusion model assessed as suppression of neuronal loss in hippocampus at 1.5 to 6 mg/kg, iv measured 24 hrs post reperfusion by TUNEL assay; assay type: functional, organism-based; procedure, shortened: as §1
Rattus norvegicus [3] = assay: In vivo neuroprotective activity in iv dosed Sprague-Dawley rat transient middle cerebral artery occlusion model assessed as suppression of neuronal loss in cerebral cortex measured 24 hrs post reperfusion by nissl staining assay; assay type: functional, organism-based
Procedure, shortened: (§2)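 After 60 min transient MCAO with iv treatment at reperfusion, rats were perfused at 24 h with PBS, then 4% buffered paraformaldehyde. Brains were paraffin-embedded and coronal sections stained with 0.5% cresyl fast violet (Nissl). Cortex and hippocampus were examined at 200×.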

Rattus norvegicus [4] = assay: In vivo neuroprotective activity in iv dosed Sprague-Dawley rat transient middle cerebral artery occlusion model assessed as suppression of neuronal loss in hippocampus measured 24 hrs post reperfusion by nissl staining assay; assay type: functional, organism-based; procedure, shortened: as §2
Rattus norvegicus [5] = assay: In vivo neuroprotective activity in iv dosed Sprague-Dawley rat transient middle cerebral artery occlusion model assessed as reduction of infarct size measured 24 hrs post reperfusion by TTC staining assay; assay type: functional, organism-based
Procedure, shortened: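 Male Sprague-Dawley rats, 7 weeks, 260–280 g, under 10% chloral hydrate ip. Right MCA occluded 60 min by tip-burned 4-0 nylon thread via common carotid, then reperfused. Saline or drug given iv at reperfusion, ethanol as cosolvent. Killed 24 h later; six 2 mm slices in 1% TTC in PBS, 37 °C, 30 min. Infarct area traced as % of total area; n = 12.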

[6] = Cytotoxicity against rat PC12 cells assessed as cell proliferation at 10 uM by MTT assay relative to control; assay type: cell-based, PC-12; settings: read-out: Activity
Procedure, shortened: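 PC12 cells were grown in DMEM with 5% FBS, 5% horse serum and 2 mM glutamine at 37 °C, 5% CO2. They were seeded at 5×10^3 cells/well for 24 h, then exposed to 10 µM compound in full medium. Viability was read by MTT (5 mg/mL, 4 h) at 570 nm as % of control absorbance; n = 3.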

Cortex [7] = assay: Drug uptake in Sprague-Dawley rat cortex at 2 x 10^-5 mol/kg, iv measured at 60 mins by LC-MS analysis; assay type: ADME, organism-based; settings: in vivo, 1 h
Procedure, shortened: (§3)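 Male Sprague-Dawley rats (260-280 g, n = 4) given a single iv dose of 6 mg/kg. Blood was taken from the jugular vein into heparin tubes under ether, and plasma was spun out and stored at -70 °C. After saline perfusion, cortex was homogenized in 2 volumes of water. Samples were precipitated with acetonitrile with internal standard added and quantified by LC-MS against a weighted linear calibration.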

Plasma = assay: Drug uptake in Sprague-Dawley rat plasma at 2 x 10^-5 mol/kg, iv measured at 60 mins by LC-MS analysis; assay type: ADME, organism-based; settings: in vivo, 1 h; procedure, shortened: as §3
Cortex [8] = assay: Clearance in Sprague-Dawley rat cortex at 2 x 10^-5 mol/kg, iv by LC-MS analysis; assay type: ADME, organism-based; settings: in vivo; procedure, shortened: as §3
[9] = Clearance in Sprague-Dawley rat plasma at 2 x 10^-5 mol/kg, iv by LC-MS analysis; assay type: ADME, organism-based; settings: 2e-05 mol/kg; procedure, shortened: as §3
[10] = Volume of distribution in Sprague-Dawley rat cortex at 2 x 10^-5 mol/kg, iv by LC-MS analysis; assay type: ADME, organism-based; settings: 2e-05 mol/kg; procedure, shortened: as §3
[11] = AUC in Sprague-Dawley rat cortex at 2 x 10^-5 mol/kg, iv by LC-MS analysis; assay type: ADME, organism-based; settings: 2e-05 mol/kg; procedure, shortened: as §3
[12] = Terminal half life in Sprague-Dawley rat plasma at 2 x 10^-5 mol/kg, iv by LC-MS analysis; assay type: ADME, organism-based; settings: 2e-05 mol/kg, read-out: beta t1/2; procedure, shortened: as §3
[13] = Tmax in Sprague-Dawley rat plasma at 2 x 10^-5 mol/kg, iv by LC-MS analysis; assay type: ADME, organism-based; settings: 2e-05 mol/kg; procedure, shortened: as §3
[14] = Tmax in Sprague-Dawley rat cortex at 2 x 10^-5 mol/kg, iv by LC-MS analysis; assay type: ADME, organism-based; settings: 2e-05 mol/kg; procedure, shortened: as §3
[15] = Cmax in Sprague-Dawley rat cortex at 2 x 10^-5 mol/kg, iv measured at 2 mins by LC-MS analysis; assay type: ADME, organism-based; settings: 2e-05 mol/kg; procedure, shortened: as §3
[16] = Cmax in Sprague-Dawley rat plasma at 2 x 10^-5 mol/kg, iv measured at 2 mins by LC-MS analysis; assay type: ADME, organism-based; settings: 2e-05 mol/kg; procedure, shortened: as §3
Rattus norvegicus [17] = assay: Anti-ischemia activity in Sprague-Dawley rat transient middle cerebral artery occlusion model assessed as inhibition of cleaved caspase-3 protein expression in cerebral cortex at 1.5 to 6 mg/kg, iv measured 24 hrs post reperfusion by Western blot analysis relative to vehicle-treated control; assay type: functional, organism-based
Procedure, shortened: (§4)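 Rats underwent 60 min intraluminal right MCA occlusion under chloral hydrate, then reperfusion, with iv saline or drug (1.5, 3.0, 6.0 mg/kg) at reperfusion. At 24 h they were saline-perfused and cortex and hippocampus lysed in RIPA buffer. Protein was BCA-normalized, run on SDS-PAGE and blotted for Bcl-2, Bax, cleaved caspase-3 and β-actin with ECL detection; n = 4.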

Rattus norvegicus [18] = assay: Anti-ischemia activity in Sprague-Dawley rat transient middle cerebral artery occlusion model assessed as inhibition of cleaved caspase-3 protein expression in hippocampus at 1.5 to 6 mg/kg, iv measured 24 hrs post reperfusion by Western blot analysis relative to vehicle-treated control; assay type: functional, organism-based; procedure, shortened: as §4
Rattus norvegicus [19] = assay: Anti-ischemia activity in Sprague-Dawley rat transient middle cerebral artery occlusion model assessed as inhibition of Bax protein expression in cerebral cortex at 1.5 to 6 mg/kg, iv measured 24 hrs post reperfusion by Western blot analysis relative to vehicle-treated control; assay type: functional, organism-based; procedure, shortened: as §4
Rattus norvegicus [20] = assay: Anti-ischemia activity in Sprague-Dawley rat transient middle cerebral artery occlusion model assessed as inhibition of Bax protein expression in hippocampus at 1.5 to 6 mg/kg, iv measured 24 hrs post reperfusion by Western blot analysis relative to vehicle-treated control; assay type: functional, organism-based; procedure, shortened: as §4
Rattus norvegicus [21] = assay: Anti-ischemia activity in Sprague-Dawley rat transient middle cerebral artery occlusion model assessed as upregulation of Bcl-2 protein expression in cerebral cortex at 1.5 to 6 mg/kg, iv measured 24 hrs post reperfusion by Western blot analysis relative to vehicle-treated control; assay type: functional, organism-based; procedure, shortened: as §4
Rattus norvegicus [22] = assay: Anti-ischemia activity in Sprague-Dawley rat transient middle cerebral artery occlusion model assessed as upregulation of Bcl-2 protein expression in hippocampus at 1.5 to 6 mg/kg, iv measured 24 hrs post reperfusion by Western blot analysis relative to vehicle-treated control; assay type: functional, organism-based; procedure, shortened: as §4

COc1cc(O)cc2oc(=O)c(N3CCN(C)CC3)c(C)c12
Activity (Rattus norvegicus [1]): Active
Activity (Rattus norvegicus [2]): Active
Activity (Rattus norvegicus [3]): Dose-dependent effect
Activity (Rattus norvegicus [4]): Dose-dependent effect
Activity (Rattus norvegicus [5]): Dose-dependent effect
viability at 10 µM [6]: 101%
Drug uptake (Cortex [7]): Not Active
Drug uptake (Plasma): Not Active
CL (Cortex [8]): 0.558 L/min
clearance [9]: 9 mL/min
Vd [10]: 12.3 L
AUC [11]: 42.4 ng·h/mL
half-life [12]: 6.51 min
Tmax [13]: 2 min
Tmax [14]: 2 min
Cmax [15]: 122 ng/mL
Cmax [16]: 13300 ng/mL
inhibition (Rattus norvegicus [17]): Active
inhibition (Rattus norvegicus [18]): Active
inhibition (Rattus norvegicus [19]): Active
inhibition (Rattus norvegicus [20]): Active
Activity (Rattus norvegicus [21]): Active
Activity (Rattus norvegicus [22]): Active
